Experimental data as given in ChEMBL document CHEMBL5126644, “Synthesis and Structural Characterization of Novel Trihalo-sulfone Inhibitors of WNK1” (ACS Med Chem Lett, 2022).
Activity calls are given as the source filed them. The calls are words filed in the database; no cut-off is given here.

Tests used:
[1] = biological target: T1, Serine/threonine-protein kinase WNK1 (Homo sapiens, UniProt Q9H4A3); assay: Inhibition of TEV cleavage site-fused His6-tagged WNK1 (194 to 483 residues) (unknown origin) expressed in Rosetta (DE3) cells using GST-OSR1(314 to 344) peptide as substrate incubated for 2 hrs by kinase-glo luminescence assay
Target sequence in this assay (Q9H4A3 whole entry, the tested form may be a part): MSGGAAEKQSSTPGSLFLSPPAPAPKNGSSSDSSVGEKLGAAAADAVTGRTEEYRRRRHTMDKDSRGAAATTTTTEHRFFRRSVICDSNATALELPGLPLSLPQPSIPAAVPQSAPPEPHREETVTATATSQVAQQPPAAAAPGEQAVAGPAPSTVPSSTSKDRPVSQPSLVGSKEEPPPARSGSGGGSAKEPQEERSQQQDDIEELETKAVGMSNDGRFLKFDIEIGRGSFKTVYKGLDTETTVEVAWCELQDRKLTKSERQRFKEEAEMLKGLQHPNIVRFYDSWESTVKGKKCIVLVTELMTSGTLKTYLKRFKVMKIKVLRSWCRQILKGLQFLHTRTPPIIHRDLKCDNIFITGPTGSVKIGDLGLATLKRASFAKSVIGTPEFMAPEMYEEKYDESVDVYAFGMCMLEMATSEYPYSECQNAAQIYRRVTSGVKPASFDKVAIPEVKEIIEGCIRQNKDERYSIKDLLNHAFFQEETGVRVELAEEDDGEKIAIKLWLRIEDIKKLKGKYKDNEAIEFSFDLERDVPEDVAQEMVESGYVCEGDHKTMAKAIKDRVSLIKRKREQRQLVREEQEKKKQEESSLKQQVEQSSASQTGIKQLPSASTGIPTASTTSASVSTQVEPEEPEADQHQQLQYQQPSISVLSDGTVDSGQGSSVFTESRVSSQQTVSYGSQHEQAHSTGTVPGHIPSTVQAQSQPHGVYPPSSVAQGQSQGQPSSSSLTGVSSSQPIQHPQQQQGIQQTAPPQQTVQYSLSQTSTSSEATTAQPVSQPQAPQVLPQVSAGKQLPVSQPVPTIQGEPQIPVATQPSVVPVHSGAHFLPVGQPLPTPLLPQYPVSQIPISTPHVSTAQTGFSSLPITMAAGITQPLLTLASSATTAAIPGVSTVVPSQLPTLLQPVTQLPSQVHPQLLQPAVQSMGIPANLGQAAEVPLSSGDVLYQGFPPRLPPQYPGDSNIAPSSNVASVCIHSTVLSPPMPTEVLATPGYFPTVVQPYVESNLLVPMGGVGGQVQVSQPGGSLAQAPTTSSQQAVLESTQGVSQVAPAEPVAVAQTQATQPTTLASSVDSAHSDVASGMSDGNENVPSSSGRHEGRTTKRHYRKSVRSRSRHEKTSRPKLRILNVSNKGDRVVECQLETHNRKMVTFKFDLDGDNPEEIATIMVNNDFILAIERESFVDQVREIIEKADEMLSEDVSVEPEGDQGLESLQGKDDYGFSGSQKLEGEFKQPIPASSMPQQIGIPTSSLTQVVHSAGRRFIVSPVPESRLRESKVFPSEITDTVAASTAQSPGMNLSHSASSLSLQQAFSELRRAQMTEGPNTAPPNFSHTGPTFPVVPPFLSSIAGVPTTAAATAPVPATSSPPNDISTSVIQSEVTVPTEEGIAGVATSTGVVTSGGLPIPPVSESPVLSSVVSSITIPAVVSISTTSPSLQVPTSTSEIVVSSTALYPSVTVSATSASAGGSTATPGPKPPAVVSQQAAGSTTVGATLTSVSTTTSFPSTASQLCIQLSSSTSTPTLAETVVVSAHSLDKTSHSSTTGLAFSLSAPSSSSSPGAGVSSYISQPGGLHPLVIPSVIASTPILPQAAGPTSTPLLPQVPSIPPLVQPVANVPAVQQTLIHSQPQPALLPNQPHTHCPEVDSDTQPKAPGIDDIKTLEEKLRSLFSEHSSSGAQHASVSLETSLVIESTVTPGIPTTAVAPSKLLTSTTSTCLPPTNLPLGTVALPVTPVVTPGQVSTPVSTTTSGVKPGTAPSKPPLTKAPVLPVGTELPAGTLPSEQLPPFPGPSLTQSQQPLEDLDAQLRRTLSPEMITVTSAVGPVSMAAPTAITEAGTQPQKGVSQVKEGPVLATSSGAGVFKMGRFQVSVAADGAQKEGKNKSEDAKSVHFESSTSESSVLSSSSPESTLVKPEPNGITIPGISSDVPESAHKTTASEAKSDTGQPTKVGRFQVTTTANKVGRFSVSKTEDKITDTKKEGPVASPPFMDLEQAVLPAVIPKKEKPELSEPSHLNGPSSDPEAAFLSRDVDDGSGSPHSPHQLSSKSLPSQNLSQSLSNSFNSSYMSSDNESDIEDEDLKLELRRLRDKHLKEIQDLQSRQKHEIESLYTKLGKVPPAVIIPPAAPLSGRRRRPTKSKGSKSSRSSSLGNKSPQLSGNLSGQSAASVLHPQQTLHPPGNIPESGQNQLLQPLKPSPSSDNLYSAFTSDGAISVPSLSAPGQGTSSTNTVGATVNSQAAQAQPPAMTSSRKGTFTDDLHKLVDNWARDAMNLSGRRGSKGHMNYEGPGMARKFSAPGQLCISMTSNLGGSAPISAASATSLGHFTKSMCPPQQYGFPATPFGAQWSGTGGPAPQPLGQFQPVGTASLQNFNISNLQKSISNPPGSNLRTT

[2] = biological target: T1, Serine/threonine-protein kinase WNK1; assay: Inhibition of TEV cleavage site-fused His6-tagged WNK1 (194 to 483 residues) (unknown origin) expressed in Rosetta (DE3) cells using GST-OSR1(314 to 344) peptide as substrate measured after 30 mins by [gamma-32P]-ATP based liquid scintillation counting analysis; assay type: biochemical
Outline: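 Radiometric kinase assay using [γ-32P]ATP at low enzyme concentration. It was chosen over the luminescence format for more precise IC50 determination.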
Target sequence in this assay (Q9H4A3 whole entry, the tested form may be a part): as above

Homo sapiens = organism: Homo sapiens; assay: Selectivity ratio of IC50 for WNK3 (118 to 409 residues) (unknown origin) expressed in Escherichia coli BL21 DE3 to IC50 for TEV cleavage site-fused His6-tagged WNK1 (194 to 483 residues) (unknown origin) expressed in Rosetta (DE3) cells
MDA-MB-231 = assay: Cytotoxicity against human MDA-MB-231 cells assessed as cell viability up to 12 uM measured after 24 hrs; assay type: toxicity, cell-based; details: mda-mb-231, 24 h
[3] = biological target: Serine/threonine-protein kinase WNK3 (Homo sapiens) (UniProt Q9BYP7); assay: Inhibition of WNK3 (unknown origin) at 10 uM relative to control
[4] = biological target: T1, Serine/threonine-protein kinase WNK1; assay: Inhibition of WNK1 (unknown origin) at 10 uM relative to control
Target sequence in this assay (Q9H4A3 whole entry, looked up, the tested form may be a part): as the sequence (Q9H4A3 whole entry, the tested form may be a part) above

[5] = biological target: T1, Serine/threonine-protein kinase WNK1; assay: Inhibition of WNK1 in human MDA-MB-231 cells assessed as reduction in OSR1 phosphorylation measured after 24 hrs by Western blot analysis; assay type: cell-based
Outline: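 Endogenous OSR1 phosphorylation was measured in MDA-MB-231 breast cancer cells. Experiments were run in triplicate, and an IC50 was derived from the phosphorylation read-out.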
Target sequence in this assay (Q9H4A3 whole entry, the tested form may be a part): as above

[6] = biological target: Mitogen-activated protein kinase 10 (Homo sapiens) (UniProt P53779); assay: Inhibition of JNK3 (unknown origin) at 10 uM
[7] = biological target: Mitogen-activated protein kinase 9 (Homo sapiens) (UniProt P45984); assay: Inhibition of JNK2 (unknown origin) at 10 uM
[8] = biological target: Serine/threonine-protein kinase WNK2 (Homo sapiens) (UniProt Q9Y3S1); assay: Inhibition of WNK2 (unknown origin) at 10 uM relative to control

Mitogen-activated protein kinase 9 (Homo sapiens), sequence (P45984 whole entry, looked up): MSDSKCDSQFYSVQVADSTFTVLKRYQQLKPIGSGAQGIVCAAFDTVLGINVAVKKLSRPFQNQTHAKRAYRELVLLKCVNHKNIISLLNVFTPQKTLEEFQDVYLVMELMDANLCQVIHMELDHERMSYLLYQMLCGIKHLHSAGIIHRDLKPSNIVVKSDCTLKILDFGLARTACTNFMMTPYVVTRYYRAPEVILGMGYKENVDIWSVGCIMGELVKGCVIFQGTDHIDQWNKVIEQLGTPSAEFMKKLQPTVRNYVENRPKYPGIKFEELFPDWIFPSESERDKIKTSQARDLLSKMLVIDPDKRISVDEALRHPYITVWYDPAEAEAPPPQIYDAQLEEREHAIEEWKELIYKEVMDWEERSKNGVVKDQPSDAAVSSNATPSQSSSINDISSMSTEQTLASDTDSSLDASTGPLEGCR
Mitogen-activated protein kinase 10 (Homo sapiens), sequence (P53779 whole entry): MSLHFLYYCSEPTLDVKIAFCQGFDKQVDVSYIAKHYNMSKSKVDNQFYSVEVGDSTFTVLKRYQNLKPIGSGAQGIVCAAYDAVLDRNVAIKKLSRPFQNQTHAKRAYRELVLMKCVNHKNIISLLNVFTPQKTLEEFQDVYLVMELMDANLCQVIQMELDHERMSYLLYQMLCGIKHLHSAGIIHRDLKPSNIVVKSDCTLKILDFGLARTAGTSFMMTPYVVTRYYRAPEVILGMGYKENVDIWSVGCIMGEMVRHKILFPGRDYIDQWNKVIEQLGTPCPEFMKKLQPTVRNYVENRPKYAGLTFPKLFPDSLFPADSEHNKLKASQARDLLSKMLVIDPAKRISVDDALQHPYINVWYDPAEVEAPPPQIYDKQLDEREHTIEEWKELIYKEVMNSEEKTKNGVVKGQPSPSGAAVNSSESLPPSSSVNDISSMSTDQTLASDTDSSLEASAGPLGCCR

| IC50 [1] [µM] | IC50 [2] [µM] | SMILES | also measured |
| --- | --- | --- | --- |
| 15 | 5 | O=[N+]([O-])c1cc(S(=O)(=O)C(Cl)(Cl)Br)ccc1NCc1ccco1 |  |
| 76 | 7.2 | O=[N+]([O-])c1cc(S(=O)(=O)C(Cl)(Cl)Br)ccc1Nc1ccccc1 |  |
| > 1000 |  | CS(=O)(=O)c1ccc(NC2CCCCC2)c([N+](=O)[O-])c1 |  |
| > 1000 |  | O=S(=O)(c1ccc(NC2CCCCC2)cc1)C(Cl)(Cl)Br |  |
| 4 | 1.6 | O=[N+]([O-])c1cc(S(=O)(=O)C(Cl)(Cl)Br)ccc1NC1CCCCC1 | Ratio IC50 (Homo sapiens): 10; Activity (MDA-MB-231): Non-Toxic; inhibition [3]: 20%; inhibition [4]: 20%; IC50 [5]: 4.3 µM |
| 93 | 6.5 | O=[N+]([O-])c1cc(S(=O)(=O)C(Cl)(Cl)Br)ccc1NC1CCCC1 |  |
| > 1000 |  | O=[N+]([O-])c1cc(S(=O)(=O)C(Cl)Cl)ccc1NC1CCCCC1 |  |
| > 1000 |  | O=[N+]([O-])c1ccccc1NC1CCCCC1 |  |
| > 1000 |  | O=[N+]([O-])c1cc(S(=O)(=O)C(Cl)(Cl)Cl)ccc1NC1CCCCC1 |  |
| > 1000 | > 1000 | O=[N+]([O-])c1cc(S(=O)(=O)C(F)(F)F)ccc1NC1CCCCC1 |  |
| 79 | 6 | O=[N+]([O-])c1cc(S(=O)(=O)C(Cl)(Cl)Br)ccc1NCCCc1ccccc1 | inhibition [6]: Active; inhibition [7]: Active; inhibition [4]: 20%; inhibition [8]: 20% |
| > 1000 |  | CCS(=O)(=O)c1ccc(NC2CCCCC2)c([N+](=O)[O-])c1 |  |

| SMILES | IC50 [1] [µM] | IC50 [2] [µM] | also measured |
| --- | --- | --- | --- |
| CN1CCN(c2ccc(S(=O)(=O)C(Cl)(Cl)Br)cc2[N+](=O)[O-])CC1 | > 1000 |  |  |
